Source: ChEMBL document CHEMBL1126744, “Synthesis and structure-activity relationships of phenyl-substituted benzylamine antimycotics: a novel benzylbenzylamine antifungal agent for systemic treatment” (1993)
In brackets after ≈: the same amount, converted by molar mass.

Columns and labels:
[1] = tested on: Aspergillus fumigatus; test: In vitro antifungal activity against Aspergillus fumigatus expressed as MIC (mg/L); assay type: functional
In short: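 Broth dilution in glass tubes with Sabouraud's dextrose broth (pH 6.5). Inoculum was filamentous growth scraped from Kimmig agar cultures (30 °C, 21 days). Compounds were dissolved in DMSO and serially diluted in medium. Tubes were incubated 72 h at 30 °C. MIC is the lowest concentration with no macroscopically visible growth.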

[2] = tested on: Candida albicans; test: In vitro antifungal activity against Candida albicans delta124 expressed as MIC (mg/L); assay type: functional
In short: (§1)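 Tube broth dilution in malt extract broth (pH 4.8). Blastospores came from yeast nitrogen base cultures shaken at 37 °C for about 30 h. Compounds in DMSO were serially diluted in the broth. After 48 h at 30 °C, MIC was taken as the lowest concentration without macroscopically detectable growth.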

[3] = tested on: Candida albicans; test: In vitro antifungal activity against Candida albicans delta9 expressed as MIC (mg/L); assay type: functional; in short: as §1
[4] = tested on: Microsporum canis; test: In vitro antifungal activity against Microsporum canis expressed as MIC (mg/L); assay type: functional
In short: (§2)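 Fungi were grown on Kimmig agar (30 °C, 21 days) and harvested with a spatula. They were tested in glass tubes of Sabouraud's dextrose broth (pH 6.5) containing DMSO-dissolved compound serially diluted in medium. After 7 days at 30 °C, MIC was read as the lowest concentration with no macroscopically visible growth.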

[5] = tested on: Trichophyton benhamiae; test: In vitro antifungal activity against Trichophyton mentagrophytes expressed as MIC (mg/L); assay type: functional, Arthroderma benhamiae; in short: as §2
[6] = tested on: Candida parapsilosis; test: In vitro antifungal activity against Candida parapsilosis delta39 expressed as MIC (mg/L); assay type: functional; conditions: Lodderomyces parapsilosis; in short: as §1
[7] = tested on: Sporothrix schenckii; test: In vitro antifungal activity against Sporothrix schenck ii expressed as MIC (mg/L); assay type: functional; in short: as §2
[8] = tested on: Cavia porcellus; test: Percent mycological cure at a dose of 8 mg/kg per day in guinea pig trichophytosis model (treatment once daily for 9 days starting on the day of inoculation); assay type: functional
[9] = tested on: Cavia porcellus; test: Percent mycological cure in guinea pig skin candidosis model (topical treatment twice daily for 5 days starting 3 days after inoculation) using 2% solution (ED50=1.32%); assay type: functional
[10] = tested on: Cavia porcellus; test: In vivo inhibition in guinea pig trichophytosis model; assay type: functional

MIC [1]	MIC [2]	MIC [3]	MIC [4]	MIC [5]	MIC [6]	MIC [7]	Structure (SMILES)	Cure [8]	Cure [9]	ED50 [10]
> 200 µg/mL	> 200 µg/mL	> 200 µg/mL	0.01 µg/mL (≈ 0.0275 µM)	0.01 µg/mL (≈ 0.0275 µM)	0.8 µg/mL (≈ 2.2 µM)	1.56 µg/mL (≈ 4.29 µM)	C=C(c1ccccc1)c1ccc(CN(C)Cc2cccc3ccccc23)cc1			
> 200 µg/mL	> 200 µg/mL	> 200 µg/mL	0.006 µg/mL (≈ 0.0158 µM)	0.006 µg/mL (≈ 0.0158 µM)	3.13 µg/mL (≈ 8.23 µM)	3.13 µg/mL (≈ 8.23 µM)	CCN(c1ccccc1)c1ccc(CN(C)Cc2cccc3ccccc23)cc1			
> 200 µg/mL	> 200 µg/mL	> 200 µg/mL	> 200 µg/mL	10 µg/mL (≈ 29.6 µM)	> 200 µg/mL	> 200 µg/mL	CN(Cc1ccc(-c2ccccc2)cc1)Cc1cccc2ccccc12			
0.1 µg/mL (≈ 0.259 µM)	0.8 µg/mL (≈ 2.07 µM)	0.4 µg/mL (≈ 1.04 µM)	0.003 µg/mL (≈ 0.00778 µM)	0.003 µg/mL (≈ 0.00778 µM)	0.05 µg/mL (≈ 0.13 µM)	0.2 µg/mL (≈ 0.519 µM)	CN(Cc1ccc(C(C)(C)c2ccccc2)cc1)Cc1cccc2ccsc12			
> 200 µg/mL	> 200 µg/mL	> 200 µg/mL	0.8 µg/mL (≈ 2.26 µM)	0.4 µg/mL (≈ 1.13 µM)	> 200 µg/mL	> 200 µg/mL	CN(Cc1ccc(Oc2ccccc2)cc1)Cc1cccc2ccccc12			
> 200 µg/mL	> 200 µg/mL	> 200 µg/mL	0.1 µg/mL (≈ 0.274 µM)	0.05 µg/mL (≈ 0.137 µM)	50 µg/mL (≈ 137 µM)	> 200 µg/mL	CN(Cc1ccc(C(=O)c2ccccc2)cc1)Cc1cccc2ccccc12			
0.2 µg/mL (≈ 0.476 µM)	1.56 µg/mL (≈ 3.71 µM)	1.56 µg/mL (≈ 3.71 µM)	0.02 µg/mL (≈ 0.0476 µM)	0.02 µg/mL (≈ 0.0476 µM)	0.1 µg/mL (≈ 0.238 µM)	0.8 µg/mL (≈ 1.9 µM)	CN(Cc1ccc(C(C)(C)c2ccccc2)cc1)Cc1cccc2c(Cl)csc12			
> 200 µg/mL	> 200 µg/mL	> 200 µg/mL	3.13 µg/mL (≈ 7.93 µM)	0.8 µg/mL (≈ 2.03 µM)	> 200 µg/mL	> 200 µg/mL	CC(=O)N(c1ccccc1)c1ccc(CN(C)Cc2cccc3ccccc23)cc1			
12.5 µg/mL (≈ 31.8 µM)	6.25 µg/mL (≈ 15.9 µM)	6.25 µg/mL (≈ 15.9 µM)	0.1 µg/mL (≈ 0.254 µM)	0.1 µg/mL (≈ 0.254 µM)	0.1 µg/mL (≈ 0.254 µM)	0.4 µg/mL (≈ 1.02 µM)	Cc1ccc(C(C)(C)c2ccc(CN(C)Cc3cccc4ccccc34)cc2)cc1			
> 200 µg/mL	> 200 µg/mL	> 200 µg/mL	0.01 µg/mL (≈ 0.0275 µM)	0.1 µg/mL (≈ 0.275 µM)	> 200 µg/mL	> 200 µg/mL	CN(Cc1ccc(/C=C/c2ccccc2)cc1)Cc1cccc2ccccc12			
> 100 µg/mL	> 100 µg/mL	50 µg/mL (≈ 142 µM)	0.05 µg/mL (≈ 0.142 µM)	0.05 µg/mL (≈ 0.142 µM)	6.25 µg/mL (≈ 17.8 µM)	1.56 µg/mL (≈ 4.44 µM)	CN(Cc1ccc(Cc2ccccc2)cc1)Cc1cccc2ccccc12			
> 200 µg/mL	> 200 µg/mL	> 200 µg/mL	> 100 µg/mL	> 100 µg/mL	> 200 µg/mL	> 200 µg/mL	CN(Cc1ccc(Nc2ccccc2)cc1)Cc1cccc2ccccc12			
0.4 µg/mL (≈ 1.26 µM)	25 µg/mL (≈ 78.7 µM)	12.5 µg/mL (≈ 39.4 µM)	0.01 µg/mL (≈ 0.0315 µM)	0.006 µg/mL (≈ 0.0189 µM)	0.8 µg/mL (≈ 2.52 µM)	0.2 µg/mL (≈ 0.63 µM)	CN(Cc1ccc(C(C)(C)C)cc1)Cc1cccc2ccccc12 [BUTENAFINE]			
							COC1=CC(=O)C[C@@H](C)[C@]12Oc1c(Cl)c(OC)cc(OC)c1C2=O [GRISEOFULVIN]			40.7 mg/kg/day
							CC(=O)N1CCN(c2ccc(OCC3COC(Cn4ccnc4)(c4ccc(Cl)cc4Cl)O3)cc2)CC1 (configuration not stated) [KETOCONAZOLE]			50.8 mg/kg/day

Structure (SMILES)	MIC [1]	MIC [2]	MIC [3]	MIC [4]	MIC [5]	MIC [6]	MIC [7]	Cure [8]	Cure [9]	ED50 [10]
CN(Cc1ccc(C2(c3ccccc3)CC2)cc1)Cc1cccc2ccccc12	1.56 µg/mL (≈ 4.13 µM)	3.13 µg/mL (≈ 8.29 µM)	1.56 µg/mL (≈ 4.13 µM)	0.003 µg/mL (≈ 0.00795 µM)	0.006 µg/mL (≈ 0.0159 µM)	0.1 µg/mL (≈ 0.265 µM)	0.1 µg/mL (≈ 0.265 µM)			
CN(Cc1ccc(C(C)(C)c2ccccc2)cc1)Cc1cccc2ccccc12	0.1 µg/mL (≈ 0.263 µM)	1.56 µg/mL (≈ 4.11 µM)	0.8 µg/mL (≈ 2.11 µM)	0.003 µg/mL (≈ 0.0079 µM)	0.006 µg/mL (≈ 0.0158 µM)	0.1 µg/mL (≈ 0.263 µM)	0.2 µg/mL (≈ 0.527 µM)	100%	90%	4.6 mg/kg/day
CN(C/C=C/C#CC(C)(C)C)Cc1cccc2ccccc12 [TERBINAFINE]	0.8 µg/mL (≈ 2.75 µM)	25 µg/mL (≈ 85.8 µM)	6.25 µg/mL (≈ 21.4 µM)	0.006 µg/mL (≈ 0.0206 µM)	0.003 µg/mL (≈ 0.0103 µM)	0.8 µg/mL (≈ 2.75 µM)	0.4 µg/mL (≈ 1.37 µM)			
